The results in this text go back to ChEMBL document CHEMBL4513216, “Probing the Open Global Health Chemical Diversity Library for Multistage-Active Starting Points for Next-Generation Antimalarials” (ACS Infect Dis, 2020).

The data set in a line: Toxicity liver stage against HepG2, at 10uM. The format is cell-based. Also noted: test concentration 10 uM, cell line HepG2-A16-CD81EGFP. The conditions noted are these: human, HepG2-A16-CD81EGFP cells; read-out: INHIBITION
A digest of the protocol: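 Uninfected HepG2-A16-CD81EGFP cells, 3 × 10^3 per well, 1536-well, plated on prespotted compound at 10 μM final, parasite-free screening media added to match infected plates; puromycin 10 μM positive, DMSO 0.5% negative; run in parallel with 48 h PbLuc assay at 37 °C, 5% CO2; viability by CellTiter-Glo luminescence, normalized to controls.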
On to `COc1ccc(S(=O)(=O)N2CCOC(Cn3ccnc3)C2)cc1` (configuration not stated), for which the cytotoxicity at 10 µM came out at 7.25%.

Regarding `CC[C@H]1CN2CC[C@H]1C[C@@H]2CNC(=O)NC1CCCCC1`, the cytotoxicity at 10 µM worked out at 0.91%.

Regarding `CC[C@H]1CN(C(=O)C(C)(C)C)CC[C@H]1CC(=O)O`, the cytotoxicity at 10 µM was -0.61%.

With `CC(=O)c1cc2ncc(C(=O)NC3CCCC3)cc2[nH]1`, the cytotoxicity at 10 µM was -1.98%.

Take `CC(C)[C@H](NC(=O)NC1CCS(=O)(=O)C1)C(=O)NCc1ccc(Cl)cc1` (some centres not stated): the cytotoxicity at 10 µM is 3.09%.

Take `CCOC(=O)c1sc(NC(=O)c2cc(=O)c(OC)c[nH]2)nc1C`: the cytotoxicity at 10 µM is -57.1%.

Take `COC1CCN(c2ccc(NC(=O)Cn3cccn3)cc2)CC1`: the cytotoxicity at 10 µM amounted to 2.04%.

As to `CS(=O)(=O)N1CC2(CCN(c3nccs3)CC2)c2ccccc21`, the cytotoxicity at 10 µM was 0.933%.

For the compound `Cn1ncc2c1NC(=O)CSC2c1ccccc1Cl` (configuration not stated), the cytotoxicity at 10 µM turned out to be 5.81%.

Take `Cc1ccc(CS(=O)(=O)N2CC[C@H]3[C@H]2CCN3C)cc1`: the cytotoxicity at 10 µM is -11.6%.

Take `Cc1nn(C)c2cn(CC(=O)N3CCc4ccccc4C3)nc12`: the cytotoxicity at 10 µM turned out to be 8.41%.

`CCN(Cc1c(C)nn(CC)c1C)S(=O)(=O)c1cn(C)nc1C`: the cytotoxicity at 10 µM was found to be 7.36%.

As to `Cc1cc2ccccc2n1CC(=O)NCC(=O)N1CCOCC1`, the cytotoxicity at 10 µM is -7.7%.

For the compound `O=C(Cc1ccsc1)N1CCC[C@@H]1Cn1c(=O)oc2ccccc21`, the cytotoxicity at 10 µM came to 4.53%.

For `O=C(c1ccc(=O)[nH]n1)N1CCNCC1c1ccccc1` (configuration not stated), the cytotoxicity at 10 µM is -2.44%.

For the compound `CN1CCCCC12Cc1ccccc1CN(C(=O)C1CCCC1)C2` (configuration not stated), the cytotoxicity at 10 µM was found to be 2.88%.

On to `CCn1nnnc1-c1cccc(NC(N)=O)c1`, for which the cytotoxicity at 10 µM was 8.92%.

Turning to `CSCC(=O)NC1(c2cccc(Cl)c2)CC1`, the cytotoxicity at 10 µM was -1.54%.

As for `COCCn1c(C(=O)NC(C(N)=O)C(C)C)cc2ccccc21` (configuration not stated), the cytotoxicity at 10 µM was found to be 9.73%.

In the case of `COc1ccccc1CCNS(=O)(=O)N1CCOCC1`, the cytotoxicity at 10 µM came to 2.52%.

As to `CCOC(=O)N(C)C1CCN(Cc2cnc3ccccn23)CC1`, the cytotoxicity at 10 µM came to 18.1%.

Turning to `COCCOCCNC(=O)N1CCN(c2ccccc2C#N)CC1`, the cytotoxicity at 10 µM was 6.39%.

Regarding `CC(=O)N(Cc1ncc(C)o1)C1CCN(CCOc2ccccc2)C1` (configuration not stated), the cytotoxicity at 10 µM amounted to 7.02%.

With `CCn1cc(NC(=O)C2CCN(Cc3nc(C)c(C)o3)CC2)cn1`, the cytotoxicity at 10 µM was 5.3%.

As for `COc1cccc(S(=O)(=O)CCN2CCN(CCO)CC2)c1`, the cytotoxicity at 10 µM was found to be 0.878%.

Consider `CN(CC(N)=O)C(=O)c1cc(Cl)c(Cl)n1C`, for which the cytotoxicity at 10 µM came out at 8.56%.

In the case of `Cc1nn(CC(=O)N2CCN(Cc3cccnc3)CC2)c(C)c1Cl`, the cytotoxicity at 10 µM is 0.612%.

Take `CCc1cccc(C)c1NC(=O)C1CC(=O)N(Cc2ccccn2)C1` (configuration not stated): the cytotoxicity at 10 µM stood at 1.09%.

As for `Cc1nc(CC(=O)N2CCN(c3ccc(N(C)C)cc3)CC2)cs1`, the cytotoxicity at 10 µM turned out to be 0.236%.

Turning to `CC(Oc1ccccc1C(F)(F)F)C(=O)NCCNC(=O)C1CC1` (configuration not stated), the cytotoxicity at 10 µM was determined as 6.91%.

In the case of `CCn1ccnc1CN1CCN(CCCS(C)(=O)=O)CC1C` (configuration not stated), the cytotoxicity at 10 µM is -194%.

Turning to `Cc1nn(C(C)C)c(C)c1S(=O)(=O)Nc1cccc(F)c1`, the cytotoxicity at 10 µM is -0.335%.

Consider `Cc1cc(NCC(=O)N(C)CC(F)(F)F)c(C(N)=O)cc1F`, for which the cytotoxicity at 10 µM is -2.91%.

As for `CC(CCNC(=O)N1CCC1)N(C)C(=O)OC(C)(C)C` (configuration not stated), the cytotoxicity at 10 µM is -5.61%.

With `O=C1C(Sc2nc(=O)ccn2C2CC2)CCN1c1ccccc1F` (configuration not stated), the cytotoxicity at 10 µM was 1.73%.

Consider `CC(C)=CCN1CCN(C(=O)C2CCS(=O)(=O)C2)CC1` (configuration not stated), for which the cytotoxicity at 10 µM was -90.5%.

Take `CN(Cc1cccc(C#N)c1)C(=O)C1CC(c2cccc(F)c2)=NO1` (configuration not stated): the cytotoxicity at 10 µM is 1.85%.

Take `OC(COCc1cccs1)Cn1cc(-n2cccc2)cn1` (configuration not stated): the cytotoxicity at 10 µM was 0.12%.

As for `CC(C)c1nc(C2CCCN2c2ncc(C(N)=O)cc2Cl)no1` (configuration not stated), the cytotoxicity at 10 µM came out at 13.4%.

As for `Cc1n[nH]c(C2CN(Cc3csc(C4CCCCC4)n3)CCO2)n1` (configuration not stated), the cytotoxicity at 10 µM was 23.8%.

Consider `COCCNC(=O)NCc1cccc(-n2ccnc2)c1`, for which the cytotoxicity at 10 µM was determined as 16.1%.

`CC(C)(C#N)c1ccccc1CN(CCO)Cc1ccsc1`: the cytotoxicity at 10 µM came to 20%.

For the compound `Cc1ccc(OCC(C)NC(=O)CN(C)c2ccc(C#N)cn2)cc1` (configuration not stated), the cytotoxicity at 10 µM was -6.05%.

For the compound `N#CC1(NC(=O)c2ccc(-c3nc(C4CC4)n[nH]3)cc2)CC1`, the cytotoxicity at 10 µM is -10.7%.

As to `Cc1nc(-c2ccco2)ccc1C(=O)N1CCc2nnc(N)cc2C1`, the cytotoxicity at 10 µM was -7.09%.

On to `NCC1(c2cccc(C(F)(F)F)c2)CCOCC1`, for which the cytotoxicity at 10 µM is -11.1%.

Turning to `O=C(Nc1nncs1)NC1CCc2ccccc21` (configuration not stated), the cytotoxicity at 10 µM is -10%.

As to `O=C(c1ccc(-n2cnnc2)nc1)N1CCCC(O)(CO)CC1` (configuration not stated), the cytotoxicity at 10 µM is -0.274%.

`CCOCc1nc(-c2ccc(F)cc2Cl)n(C2CCN(C)CC2)n1`: the cytotoxicity at 10 µM is 0.0453%.

Consider `COc1ccc(N2CCN(C(=O)Cn3nc(C)c(C)c3C)C(C)C2)cc1` (configuration not stated), for which the cytotoxicity at 10 µM was -4.33%.

Consider `COCCc1noc(-c2cn(CCc3ccccc3)nn2)n1`, for which the cytotoxicity at 10 µM is -2.56%.

Consider `CSCCC(=O)N1CCC(CCC(=O)NCC2CCCO2)CC1` (configuration not stated), for which the cytotoxicity at 10 µM was 10.7%.

As for `O=S(=O)(Cc1ccccc1CN1CC[C@H](CO)[C@H](O)C1)c1ccccc1`, the cytotoxicity at 10 µM is -18.2%.

For the compound `N[C@@H]1c2ccccc2C2(CCN(C(=O)c3cncc(Cl)c3)CC2)[C@H]1O`, the cytotoxicity at 10 µM was -2.78%.

On to `Cc1ccc(CN(C)C(C(=O)O)c2ccc3c(c2)OCO3)o1` (configuration not stated), for which the cytotoxicity at 10 µM was 6.35%.

For the compound `C[C@@H]1CN(C(=O)c2cc(Cn3ccc4ccccc43)[nH]n2)C[C@H](C)O1`, the cytotoxicity at 10 µM was -12.2%.

As to `CSc1cccc(CN2CCn3nc(CNC(C)=O)cc3C2)c1`, the cytotoxicity at 10 µM is -1.03%.

With `CCc1nnc(N[C@H](C)c2cccc(OC)c2)o1`, the cytotoxicity at 10 µM was 1.35%.

With `CCOCCn1nc(C2CCNCC2)n(Cc2ccccc2)c1=O`, the cytotoxicity at 10 µM is 4.08%.

As to `C[C@@H]1CN(CCC(=O)N(C)Cc2ccccc2)C[C@@]1(O)C1CCC1`, the cytotoxicity at 10 µM was -6.95%.

In the case of `Nc1nc2c(c(=O)[nH]1)CCN(C(=O)c1ccccc1N1CCCC1)C2`, the cytotoxicity at 10 µM was found to be 1.79%.

Take `CC(=O)c1ccc(C(=O)N2CCC(c3cc(O)nc(C)n3)CC2)s1`: the cytotoxicity at 10 µM was found to be 1.3%.

Consider `Cc1ccccc1N1CCN(C(=O)CCc2nncn2C)C(C)C1` (configuration not stated), for which the cytotoxicity at 10 µM amounted to 3.34%.

As to `CCc1cnc(C)nc1NCCN1CCC(O)CC1`, the cytotoxicity at 10 µM came to 1.78%.

Turning to `Cc1cccc(-n2c(C)cc(=O)[nH]c2=O)c1C`, the cytotoxicity at 10 µM is -2%.

For the compound `CC1CCN(C(=O)c2cccc(CN3CCOCC3)c2)CC1`, the cytotoxicity at 10 µM amounted to 8.07%.

Take `CCCc1cncnc1N1CCC(NCCc2nc(O)cc(O)n2)CC1`: the cytotoxicity at 10 µM came out at 5.99%.

With `CSc1ncc(C(=O)N2C[C@@H](NC(C)=O)[C@H](c3ccc(C)cc3)C2)cn1`, the cytotoxicity at 10 µM is -0.645%.

For `COCCN(C)CCN1CC2(CCN(C3CCCOC3)CC2)OC1=O` (configuration not stated), the cytotoxicity at 10 µM was -11%.

As for `CN1CC(c2ccccc2)CC12CCN(C(=O)c1cncc(Cl)c1)CC2` (configuration not stated), the cytotoxicity at 10 µM was -12.6%.

Turning to `Cc1[nH]ccc1C(=O)N1CCC(c2nnc(Cn3ccnc3)n2C)CC1`, the cytotoxicity at 10 µM was -9.61%.

On to `CCn1cc(CNC2CC(=O)N(CCc3cccc(Cl)c3)C2)cn1` (configuration not stated), for which the cytotoxicity at 10 µM was -8.54%.

As for `Cc1ccc(C(C)N(C)Cc2nc3c(cnn3C)c(=O)[nH]2)c(C)c1` (configuration not stated), the cytotoxicity at 10 µM is -12.4%.

Turning to `c1ccc(OCC2CC2)c(CNC2CCc3ncnn3C2)c1` (configuration not stated), the cytotoxicity at 10 µM is -6.72%.

`CC(C)(C)c1noc(CN2CCN(C(=O)c3cccs3)CC2)n1`: the cytotoxicity at 10 µM was -5.82%.

On to `Cc1nc(C)c(C(=O)NCCNC(=O)Cc2ccccc2)s1`, for which the cytotoxicity at 10 µM was -7.89%.

Consider `Cc1nn(-c2ccccc2)c(C)c1CNC1CCc2ncnn2C1` (configuration not stated), for which the cytotoxicity at 10 µM is 2.87%.

For the compound `Cc1cc(C)n(CC2CN(Cc3nnsc3Cl)CCO2)n1` (configuration not stated), the cytotoxicity at 10 µM stood at 1.46%.

`CC(C(=O)NCCOc1ccc2c(c1)OCO2)n1cncn1` (configuration not stated): the cytotoxicity at 10 µM is -4.33%.

For `CC(=O)Nc1nc(C(=O)N2CCCC2c2ccccc2C)cs1` (configuration not stated), the cytotoxicity at 10 µM is -2.27%.

As for `Cn1ncc(NCc2cc(F)cc(F)c2)c(Cl)c1=O`, the cytotoxicity at 10 µM amounted to 6.69%.

As to `O=C(CNCCn1cccn1)NCC1(c2ccccc2)CC1`, the cytotoxicity at 10 µM turned out to be 3.15%.

As for `Cn1ncc2c1CCCC2NCc1ccc(Cl)s1` (configuration not stated), the cytotoxicity at 10 µM is 7.6%.

For the compound `CC(O)CN(CC(=O)NC(=O)NCC(F)(F)F)c1ccccc1` (configuration not stated), the cytotoxicity at 10 µM stood at 1.15%.

On to `Cc1nnc(N2CCC(CS(N)(=O)=O)CC2)c(C#N)c1C`, for which the cytotoxicity at 10 µM was 2.12%.

Take `COCc1cccc(NS(=O)(=O)c2cc(C(=O)O)cs2)c1`: the cytotoxicity at 10 µM is -4.69%.

Consider `c1nc(N2CCOCC2)sc1-c1cncn1CCCN1CCCCC1`, for which the cytotoxicity at 10 µM is 0.682%.

Turning to `N#Cc1cccc(N2CCCC3(C2)CN(c2ncc(F)cn2)CCO3)n1` (configuration not stated), the cytotoxicity at 10 µM was 22.3%.

`Cc1cccc(Cn2c3c(ccc2=O)CCN(Cc2ccoc2)CC3)n1`: the cytotoxicity at 10 µM is -11.5%.

On to `O=c1ccc2c(n1CCN1CCCC1)CCN(Cc1ccoc1)CC2`, for which the cytotoxicity at 10 µM is -8.97%.

With `Cn1cc(N2C(=O)CC[C@@H]3[C@H]2CCN3CC2CCOCC2)cn1`, the cytotoxicity at 10 µM was 7.86%.

Consider `CNCc1nc(-c2ccc3c(c2)OCO3)c[nH]1`, for which the cytotoxicity at 10 µM was 3.44%.

With `CNC(=O)[C@@H]1CCO[C@@H]2CCN(CCc3ccccc3)C[C@H]21`, the cytotoxicity at 10 µM was found to be 2.55%.

Turning to `CC(C)N(C)Cc1cnc2n1CCN(CCc1ccccc1)C2`, the cytotoxicity at 10 µM was -4.58%.

Consider `c1cc2nc(C3CCN(CC4CC4)CC3)nn2cc1N1CCCC1`, for which the cytotoxicity at 10 µM is -8.13%.

In the case of `Cc1nc[nH]c1CN1C[C@H]2CC[C@@H](C1)N(C(=O)CCc1cccnc1)C2`, the cytotoxicity at 10 µM was -14.2%.

As to `CN1CCCCc2c1nc1c(c2N)CCC1`, the cytotoxicity at 10 µM worked out at 8.45%.
